Results: ChEMBL document CHEMBL5376013, “Design, synthesis and biological evaluation of novel morpholinopyrimidine-5-carbonitrile derivatives as dual PI3K/mTOR inhibitors” (RSC Med Chem, 2024)

Key:
Assay type in all cases: functional
Settings in all cases: read-out: GI
[1] = system: U-251; test: Antitumor activity against human U-251 cells assessed as growth inhibition at 10 uM relative to control
How it was run: (§1)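 Drug exposure 48 h at 37 °C, 5% CO2. Adherent cells fixed with cold TCA (10% final), suspension cells with TCA (16% final). Stained with 0.4% SRB in 1% acetic acid, dissolved in 10 mM Tris, A515. Growth relative to time-zero and untreated control.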

[2] = system: SNB-19; test: Antitumor activity against human SNB-19 cells assessed as growth inhibition at 10 uM relative to control; how it was run: as §1
[3] = system: SK-MEL-2; test: Antitumor activity against human SK-MEL-2 cells assessed as growth inhibition at 10 uM relative to control
How it was run: (§2)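 After drug addition, plates were incubated 48 h at 37 °C under 5% CO2. Adherent cells were fixed with cold TCA (10% final, 60 min, 4 °C) and suspension cells with 16% final TCA. Staining used 0.4% SRB in 1% acetic acid, solubilized in 10 mM trizma, read at A515. Percent growth was calculated from time-zero, control and treated absorbances.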

[4] = system: PC-3; test: Antitumor activity against human PC-3 cells assessed as growth inhibition at 10 uM relative to control; how it was run: as §2
[5] = system: IGROV-1; test: Antitumor activity against human IGROV-1 cells assessed as growth inhibition at 10 uM relative to control; how it was run: as §2
[6] = system: SNB-75; test: Antitumor activity against human SNB-75 cells assessed as growth inhibition at 10 uM relative to control; how it was run: as §1
[7] = system: OVCAR-8; test: Antitumor activity against human OVCAR-8 cells assessed as growth inhibition at 10 uM relative to control; how it was run: as §2
[8] = system: HOP-62; test: Antitumor activity against human HOP-62 cells assessed as growth inhibition at 10 uM relative to control; how it was run: as §2
[9] = system: M14; test: Antitumor activity against human M14 cells assessed as growth inhibition at 10 uM relative to control; how it was run: as §2
[10] = system: SK-OV-3; test: Antitumor activity against human SK-OV-3 cells assessed as growth inhibition at 10 uM relative to control; how it was run: as §1
[11] = system: SR; test: Antitumor activity against human SR cells assessed as growth inhibition at 10 uM relative to control; how it was run: as §1
[12] = system: RXF 393; test: Antitumor activity against human RXF 393 cells assessed as growth inhibition at 10 uM relative to control; how it was run: as §2
[13] = system: A549; test: Antitumor activity against human A549 cells assessed as growth inhibition at 10 uM relative to control; how it was run: as §2
[14] = system: SF-268; test: Antitumor activity against human SF-268 cells assessed as growth inhibition at 10 uM relative to control; how it was run: as §2
[15] = system: BT-549; test: Antitumor activity against human BT-549 cells assessed as growth inhibition at 10 uM relative to control; how it was run: as §2
[16] = system: Hs-578T; test: Antitumor activity against human Hs-578T cells assessed as growth inhibition at 10 uM relative to control; how it was run: as §2
[17] = system: UO-31; test: Antitumor activity against human UO-31 cells assessed as growth inhibition at 10 uM relative to control; how it was run: as §1
[18] = system: HOP-92; test: Antitumor activity against human HOP-92 cells assessed as growth inhibition at 10 uM relative to control; how it was run: as §2
[19] = system: LOX IMVI; test: Antitumor activity against human LOX IMVI cells assessed as growth inhibition at 10 uM relative to control; how it was run: as §2
[20] = system: NCI-H322M; test: Antitumor activity against human NCI-H322M cells assessed as growth inhibition at 10 uM relative to control; how it was run: as §2
[21] = system: NCI-H226; test: Antitumor activity against human NCI-H226 cells assessed as growth inhibition at 10 uM relative to control; how it was run: as §2
[22] = system: SF-539; test: Antitumor activity against human SF-539 cells assessed as growth inhibition at 10 uM relative to control; how it was run: as §2
[23] = system: HL-60; test: Antitumor activity against human HL-60 cells assessed as growth inhibition at 10 uM relative to control; how it was run: as §2
[24] = system: HCT-15; test: Antitumor activity against human HCT-15 cells assessed as growth inhibition at 10 uM relative to control; how it was run: as §2
[25] = system: DU-145; test: Antitumor activity against human DU-145 cells assessed as growth inhibition at 10 uM relative to control; how it was run: as §2
[26] = system: K562; test: Antitumor activity against human K562 cells assessed as growth inhibition at 10 uM relative to control; how it was run: as §2
[27] = system: A498; test: Antitumor activity against human A498 cells assessed as growth inhibition at 10 uM relative to control; how it was run: as §2
[28] = system: MOLT-4; test: Antitumor activity against human MOLT-4 cells assessed as growth inhibition at 10 uM relative to control; how it was run: as §2
[29] = system: EKVX; test: Antitumor activity against human EKVX cells assessed as growth inhibition at 10 uM relative to control; how it was run: as §2
[30] = system: MDA-MB-435; test: Antitumor activity against human MDA-MB-435 cells assessed as growth inhibition at 10 uM relative to control; how it was run: as §2
[31] = system: NCI-H23; test: Antitumor activity against human NCI-H23 cells assessed as growth inhibition at 10 uM relative to control; how it was run: as §2
[32] = system: TK-10; test: Antitumor activity against human TK-10 cells assessed as growth inhibition at 10 uM relative to control; how it was run: as §1
[33] = system: MCF7; test: Antitumor activity against human MCF7 cells assessed as growth inhibition at 10 uM relative to control; how it was run: as §2
[34] = system: HCT-116; test: Antitumor activity against human HCT-116 cells assessed as growth inhibition at 10 uM relative to control; how it was run: as §2
[35] = system: 786-0; test: Antitumor activity against human 786-0 cells assessed as growth inhibition at 10 uM relative to control; how it was run: as §2
[36] = system: HCC 2998; test: Antitumor activity against human HCC 2998 cells assessed as growth inhibition at 10 uM relative to control; how it was run: as §2
[37] = system: CAKI-1; test: Antitumor activity against human CAKI-1 cells assessed as growth inhibition at 10 uM relative to control; how it was run: as §2
[38] = system: SK-MEL-5; test: Antitumor activity against human SK-MEL-5 cells assessed as growth inhibition at 10 uM relative to control; how it was run: as §1
[39] = system: SF-295; test: Antitumor activity against human SF-295 cells assessed as growth inhibition at 10 uM relative to control; how it was run: as §2
[40] = system: NCI-H522; test: Antitumor activity against human NCI-H522 cells assessed as growth inhibition at 10 uM relative to control; how it was run: as §2
[41] = system: OVCAR-4; test: Antitumor activity against human OVCAR-4 cells assessed as growth inhibition at 10 uM relative to control; how it was run: as §2
[42] = system: MDA-MB-231; test: Antitumor activity against human MDA-MB-231 cells assessed as growth inhibition at 10 uM relative to control; how it was run: as §2
[43] = system: UACC-257; test: Antitumor activity against human UACC-257 cells assessed as growth inhibition at 10 uM relative to control; how it was run: as §1
[44] = system: OVCAR-5; test: Antitumor activity against human OVCAR-5 cells assessed as growth inhibition at 10 uM relative to control; how it was run: as §2
[45] = system: OVCAR-3; test: Antitumor activity against human OVCAR-3 cells assessed as growth inhibition at 10 uM relative to control; how it was run: as §2
[46] = system: COLO 205; test: Antitumor activity against human COLO 205 cells assessed as growth inhibition at 10 uM relative to control; how it was run: as §2

## N#Cc1c(-c2ccc(Cl)cc2)nc(N/N=C/c2cccc(F)c2)nc1N1CCOCC1
[1]
  inhibition of growth at 10 µM: 21.1%
[2]
  inhibition of growth at 10 µM: < 1%
[3]
  inhibition of growth at 10 µM: < 1%
[4]
  inhibition of growth at 10 µM: 14.9%
[5]
  inhibition of growth at 10 µM: 17.4%
[6]
  inhibition of growth at 10 µM: 35.8%
[7]
  inhibition of growth at 10 µM: < 1%
[8]
  inhibition of growth at 10 µM: 10.3%
[9]
  inhibition of growth at 10 µM: < 1%
[10]
  inhibition of growth at 10 µM: < 1%
[11]
  inhibition of growth at 10 µM: < 1%
[12]
  inhibition of growth at 10 µM: < 1%
[13]
  inhibition of growth at 10 µM: < 1%
[14]
  inhibition of growth at 10 µM: < 1%
[15]
  inhibition of growth at 10 µM: < 1%
[16]
  inhibition of growth at 10 µM: < 1%
[17]
  inhibition of growth at 10 µM: 37.5%
[18]
  inhibition of growth at 10 µM: < 1%
[19]
  inhibition of growth at 10 µM: 11.8%
[20]
  inhibition of growth at 10 µM: < 1%
[21]
  inhibition of growth at 10 µM: < 1%
[22]
  inhibition of growth at 10 µM: < 1%
[23]
  inhibition of growth at 10 µM: < 1%
[24]
  inhibition of growth at 10 µM: 21.3%
[25]
  inhibition of growth at 10 µM: < 1%
[26]
  inhibition of growth at 10 µM: 15%
[27]
  inhibition of growth at 10 µM: 17%
[28]
  inhibition of growth at 10 µM: 25.9%
[29]
  inhibition of growth at 10 µM: 26.2%
[30]
  inhibition of growth at 10 µM: < 1%
[31]
  inhibition of growth at 10 µM: < 1%
[32]
  inhibition of growth at 10 µM: < 1%
[33]
  inhibition of growth at 10 µM: < 12.4%
[34]
  inhibition of growth at 10 µM: < 1%
[35]
  inhibition of growth at 10 µM: < 1%
[36]
  inhibition of growth at 10 µM: < 1%
[37]
  inhibition of growth at 10 µM: 13.7%
[38]
  inhibition of growth at 10 µM: < 1%
[39]
  inhibition of growth at 10 µM: < 1%
[40]
  inhibition of growth at 10 µM: 11.6%
[41]
  inhibition of growth at 10 µM: < 1%
[42]
  inhibition of growth at 10 µM: < 1%
[43]
  inhibition of growth at 10 µM: < 1%
[44]
  inhibition of growth at 10 µM: < 1%
[45]
  inhibition of growth at 10 µM: < 1%
[46]
  inhibition of growth at 10 µM: 27.2%

## N#Cc1c(-c2ccc(Cl)cc2)nc(NN)nc1N1CCOCC1
[1]
  inhibition of growth at 10 µM: < 1%
[2]
  inhibition of growth at 10 µM: < 1%
[3]
  inhibition of growth at 10 µM: < 1%
[4]
  inhibition of growth at 10 µM: < 1%
[5]
  inhibition of growth at 10 µM: 15.9%
[6]
  inhibition of growth at 10 µM: 26.9%
[7]
  inhibition of growth at 10 µM: < 1%
[8]
  inhibition of growth at 10 µM: 14.4%
[9]
  inhibition of growth at 10 µM: < 1%
[10]
  inhibition of growth at 10 µM: < 1%
[11]
  inhibition of growth at 10 µM: 26.9%
[12]
  inhibition of growth at 10 µM: < 1%
[13]
  inhibition of growth at 10 µM: < 1%
[14]
  inhibition of growth at 10 µM: < 1%
[15]
  inhibition of growth at 10 µM: < 1%
[16]
  inhibition of growth at 10 µM: < 1%
[17]
  inhibition of growth at 10 µM: 34.1%
[18]
  inhibition of growth at 10 µM: 10.6%
[19]
  inhibition of growth at 10 µM: < 1%
[20]
  inhibition of growth at 10 µM: < 1%
[21]
  inhibition of growth at 10 µM: 14.1%
[22]
  inhibition of growth at 10 µM: 12.3%
[23]
  inhibition of growth at 10 µM: < 1%
[24]
  inhibition of growth at 10 µM: < 1%
[25]
  inhibition of growth at 10 µM: < 1%
[26]
  inhibition of growth at 10 µM: < 1%
[27]
  inhibition of growth at 10 µM: 27.8%
[28]
  inhibition of growth at 10 µM: < 1%
[29]
  inhibition of growth at 10 µM: 14.3%
[30]
  inhibition of growth at 10 µM: < 1%
[31]
  inhibition of growth at 10 µM: 11.7%
[32]
  inhibition of growth at 10 µM: < 1%
[33]
  inhibition of growth at 10 µM: 1%
[34]
  inhibition of growth at 10 µM: < 1%
[35]
  inhibition of growth at 10 µM: < 1%
[36]
  inhibition of growth at 10 µM: < 1%
[37]
  inhibition of growth at 10 µM: 20.8%
[38]
  inhibition of growth at 10 µM: < 1%
[39]
  inhibition of growth at 10 µM: < 1%
[40]
  inhibition of growth at 10 µM: < 1%
[41]
  inhibition of growth at 10 µM: < 1%
[42]
  inhibition of growth at 10 µM: 14.5%
[43]
  inhibition of growth at 10 µM: < 1%
[44]
  inhibition of growth at 10 µM: < 1%
[45]
  inhibition of growth at 10 µM: < 1%
[46]
  inhibition of growth at 10 µM: < 1%
